In ChEMBL document CHEMBL5104200, “Discovery and Biological Characterization of PRMT5:MEP50 Protein-Protein Interaction Inhibitors” (J Med Chem, 2022):
Values belong to the molecule of their own block, whether it stands above or below them. The source made the active and inactive calls. No cut-off for these calls is given here.

Assays:
[1] = target: T1, PRMT5/MEP50 complex (Homo sapiens) (UniProt O14744+Q9BQA1); assay: Inhibition of PRMT5/MEP50 (unknown origin) protein-protein interaction expressed in COS-1 cells at 10 uM incubated for 18 hrs by BiFC screening analysis relative to control; assay type: cell-based
How it was run: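 Transfected COS-1 cells (VN-PRMT5, VC-MEP50, NLS-CFP) treated at 10 µM or DMSO six hours after transfection; imaged 24 h after transfection. Per-cell YFP:CFP mean intensity ratio normalized to DMSO gives BiFC efficiency; inhibition = 100% minus efficiency. Single biological replicate screen.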

[2] = target: T1, PRMT5/MEP50 complex (Homo sapiens); assay: Inhibition of PRMT5/MEP50 (unknown origin) protein-protein interaction expressed in COS-1 cells at 250 to 500 nM incubated for 18 hrs by BiFC screening analysis relative to control; assay type: cell-based; conditions: dose 250-500 nM
How it was run: (§1)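 COS-1 seeded 50,000 cells/well, co-transfected with Myc-VN155-PRMT5, HA-VC-MEP50 and FLAG-NLS-CFP. After 24 h transfection, treated 18 h at 0.5 µM or 0.25 µM (separate screens), then imaged (YFP, CFP). Per-cell YFP:CFP ratio normalized to DMSO gives BiFC efficiency; % inhibition = 100% − efficiency. Single biological replicate screens.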

[3] = target: T1, PRMT5/MEP50 complex (Homo sapiens); assay: Inhibition of PRMT5 /MEP50 protein-protein interaction in human LNCaP cells at 500 nM incubated for 24 hrs by co-immunoprecipitation method; assay type: cell-based
How it was run: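 LNCaP treated 500 nM or DMSO for 24 h, lysed 1 h at 4 °C in Tris pH 7.4/NaCl/EDTA/Triton buffer with protease inhibitors. 1 mg/mL lysate immunoprecipitated overnight with anti-PRMT5, anti-MEP50 or rabbit IgG on protein A beads. Blots probed for PRMT5 and MEP50; signal normalized to 0.4% input.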

LNCaP [4] = assay: Induction of cell death in human LNCaP cells incubated for 72 hrs by MTT assay; assay type: functional, cell-based
How it was run: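 LNCaP seeded 7,000 cells/well, attached 24 h, then given an 11-point dilution series plus DMSO control (constant 0.25% DMSO) for 72 h at 37 °C, 5% CO2. MTT at 0.5 mg/mL in complete RPMI for 4 h, then dissolved in DMSO and read at 570 nm. IC50 from regression curve; mean of three biological replicates.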

[5] = target: T1, PRMT5/MEP50 complex (Homo sapiens); assay: Inhibition of PRMT5 /MEP50 protein-protein interaction in human LNCaP cells assessed as reduction in H4R3me2 level after 72 hrs by densitometry method; assay type: cell-based; conditions: DDE = dose-dependent effect
How it was run: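 LNCaP treated 72 h; lysed in RIPA with protease inhibitors, protein by Bradford, 20 µg loaded on 15% gel. Blotted with anti-H4R3 and anti-H4R3me2s, IRDye 800CW secondary, infrared imaging. H4R3me2s integrated intensity normalized to H4R3 versus DMSO; three biological replicates, t-test.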

LNCaP [6] = assay: Upregulation of PTEN gene expression in human LNCaP cells at 500 nM after 72 hrs by RT-qPCR analysis; assay type: functional, cell-based
How it was run: (§2)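 LNCaP seeded in 6 or 10 cm dishes, attached 24 h, treated 500 nM or DMSO for 72 h. RNA by Trizol, integrity checked on agarose gel. RT-qPCR in technical triplicate, CT normalized to GAPDH; three biological replicates, Student's t-test.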

LNCaP [7] = assay: Upregulation of RB1 gene expression in human LNCaP cells at 500 nM after 72 hrs by RT-qPCR analysis; assay type: functional, cell-based; how it was run: as §2
A549 = assay: Cytotoxicity against human A549 cells after 72 hrs by MTT assay; assay type: functional, cell-based; conditions: A549, 72 h
[8] = target: T1, PRMT5/MEP50 complex (Homo sapiens); assay: Inhibition of PRMT5/MEP50 protein-protein interaction in human LNCaP cells assessed as reduction in TGF-beta signalling after 72 hrs
[9] = target: T1, PRMT5/MEP50 complex (Homo sapiens); assay: Inhibition of PRMT5 /MEP50 protein-protein interaction in human LNCaP cells assessed as increase in IVL gene expression at 500 nM after 72 hrs by RT-qPCR analysis
COS-1 = assay: Induction of cell death in African green monkey COS-1 cells at 10 uM; assay type: functional, cell-based; conditions: Chlorocebus aethiops
[10] = target: T1, PRMT5/MEP50 complex (Homo sapiens); assay: Inhibition of PRMT/MEP50 (unknown origin) protein-protein interaction expressed in COS-1 cells incubated for 18 hrs by BiFC screening analysis; assay type: cell-based; conditions: DDE = dose-dependent effect; how it was run: as §1
[11] = target: T1, PRMT5/MEP50 complex (Homo sapiens); assay: Inhibition of PRMT5/MEP50 (unknown origin) protein-protein interaction expressed in COS-1 cells at 0.25 uM incubated for 18 hrs by BiFC screening analysis relative to control; assay type: cell-based; how it was run: as §1

SMILES: c1ccc(-n2cnc3ccccc32)cc1
inhibition [1]: 24%

SMILES: CCCCC(=O)Nc1sc2c(c1C(=O)NC1CCS(=O)(=O)C1)CCC(C(C)(C)C)C2 (stereo not drawn)
inhibition [1]: 24%

SMILES: CCN(CC)c1ccc(/C=C2\S/C(=N/NC(=O)c3ccc(Cl)cc3Cl)NC2=O)cc1
inhibition [1]: 24%

Further lines, with some results ahead:

inhibition [1]: 24%
SMILES: Cn1cc(C(=O)NCC2CCN(C(=O)c3nc(-c4ccccc4)n4c3CCCCC4)CC2)cn1

inhibition [2]: Active | inhibition [3]: 65.4% | inhibition [5]: Dde | inhibition [8]: Active | inhibition [9]: Active
SMILES: CCc1noc(C)c1COc1cccc(C(=O)NNC(=O)c2ccc3ccccc3n2)c1
IC50 (LNCaP [4]): 430 nM | Activity (LNCaP [4]; DDE = dose-dependent effect): Dde | Activity (LNCaP [6]): Active | Activity (LNCaP [7]): Active | IC50 (A549): 447 nM

inhibition [10]: Dde | inhibition [11]: 41%
SMILES: Cc1noc(C)c1COc1cccc(C(=O)NNC(=O)c2ccc3ccccc3n2)c1
Activity (COS-1): Active | IC50 (LNCaP [4]): 1660 nM
